Test results taken from ChEMBL document CHEMBL1268829, “Design, synthesis and activity of benzothiazole-based inhibitors of NO production in LPS-activated macrophages” (Bioorg Med Chem Lett, 2010).
Active and inactive are the calls of the source. The calls are words filed in the database; no cut-off is given here.

The molecules below were run on RAW264.7 (assay: Inhibition of LPS-induced nitric oxide production in mouse RAW264.7 cells at 20 uM after 20 hrs by Griess method). Details: RAW264.7, 20 h.
Assay type: functional
Summary of the method: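 Cells plated at 1 × 10⁵ cells/mL in 10% FBS-DMEM for 24 h, then given 1% FBS medium with compound at 20 μM plus LPS (1 μg/mL) for 20 h. Supernatant nitrite read by Griess reagent at 570 nm against a sodium nitrite standard. Percent inhibition relative to LPS control, n = 3.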

Row | SMILES | inhibition at 20 µM
1 | Cc1ccc(COc2cccc3sc(N)nc23)cc1 | 14.4%
2 | COc1ccc2[nH]cc(CC(=O)Nc3ccccc3COc3cccc4scnc34)c2c1 | 36.4%
3 | CC(=O)Nc1ccccc1COc1cccc2scnc12 | 3.7%
4 | O=C(Cc1ccc2c(c1)OCO2)N(Cc1ccccc1)c1ccccc1COc1cccc2scnc12 | 54.9%
5 | CS(=O)(=O)Nc1ccccc1COc1cccc2scnc12 | 0.4%
6 | Nc1ccccc1COc1cccc2scnc12 | 15.2%
7 | c1ccc(COc2cccc3scnc23)cc1 | 12.3%
8 | Nc1cccc(COc2cccc3scnc23)c1 | 32.9%
9 | Cc1ccc(COc2cccc3scnc23)cc1 | 10.4%
10 | Oc1cccc2scnc12 | 8.6%
11 | COc1ccc(/C=C/C(=O)N(Cc2ccccc2)c2ccccc2COc2cccc3scnc23)cc1OC | 39.8%
12 | COc1ccc2[nH]cc(CC(=O)Nc3cccc(COc4cccc5scnc45)c3)c2c1 | 75.9%
13 | O=C(Cc1ccc2c(c1)OCO2)Nc1cccc(COc2cccc3scnc23)c1 | 58.9%
14 | COc1cccc2scnc12 | 18.6%
15 | c1ccc(CNc2ccccc2COc2cccc3scnc23)cc1 | 55.8%
16 | O=C(Cc1ccc2c(c1)OCO2)Nc1ccccc1COc1cccc2scnc12 | 32.5%
17 | Nc1nc2c(O)cccc2s1 | 11.4%
18 | COc1ccc(/C=C/C(=O)Nc2ccccc2COc2cccc3scnc23)cc1OC | 44.7%
19 | COc1ccc(CCC(=O)Nc2ccccc2COc2cccc3scnc23)cc1OC | 11.6%

These molecules were tested on RAW264.7 (assay: Inhibition of LPS-induced nitric oxide production in mouse RAW264.7 cells after 20 hrs by Griess method). Details: RAW264.7, 20 h.
Assay type: functional, cell-based
Summary of the method: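 Cells plated at 1 × 10⁵ cells/mL in 10% FBS-DMEM for 24 h, then switched to 1% FBS medium. Incubated 20 h with LPS (1 μg/mL) with or without compound. Supernatant nitrite read with Griess reagent, 10 min at room temperature, absorbance 570 nm, against a sodium nitrite standard. IC₅₀ from dose–response curve.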

Row | SMILES | IC50
20 | O=C(Cc1ccc2c(c1)OCO2)N(Cc1ccccc1)c1ccccc1COc1cccc2scnc12 | 21.2 µM
21 | COc1ccc(/C=C/C(=O)N(Cc2ccccc2)c2ccccc2COc2cccc3scnc23)cc1OC | 20.9 µM
22 | COc1ccc2[nH]cc(CC(=O)Nc3cccc(COc4cccc5scnc45)c3)c2c1 | 4.2 µM
23 | O=C(Cc1ccc2c(c1)OCO2)Nc1cccc(COc2cccc3scnc23)c1 | 23.6 µM
24 | c1ccc(CNc2ccccc2COc2cccc3scnc23)cc1 | 17.2 µM
25 | O=C(Cc1ccc2c(c1)OCO2)Nc1ccccc1COc1cccc2scnc12 | 72.3 µM

The molecules below were run on RAW264.7 (assay: Inhibition of LPS-induced iNOS expression in mouse RAW264.7 cells at 20 uM treated for 20 hrs during LPS activation by Western blot). Details: not given.
Assay type: functional, cell-based
Summary of the method: (§1)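 RAW 264.7 cells given compound (20 μM) during 20 h LPS (1 μg/mL) activation, then washed and lysed. 20 μg lysate protein run on 8% SDS-PAGE and blotted to PVDF. Probed for iNOS, COX-2 and actin, with ECL detection.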

Row | SMILES | inhibition
26 | COc1ccc(/C=C/C(=O)N(Cc2ccccc2)c2ccccc2COc2cccc3scnc23)cc1OC | Active
27 | COc1ccc2[nH]cc(CC(=O)Nc3cccc(COc4cccc5scnc45)c3)c2c1 | Active
28 | c1ccc(CNc2ccccc2COc2cccc3scnc23)cc1 | Active

These molecules were tested on RAW264.7 (assay: Inhibition of LPS-induced COX2 expression in mouse RAW264.7 cells at 20 uM treated for 20 hrs during LPS activation by Western blot). Details: not given.
Assay type: functional, cell-based
Summary of the method: as §1

Row | SMILES | inhibition
29 | COc1ccc(/C=C/C(=O)N(Cc2ccccc2)c2ccccc2COc2cccc3scnc23)cc1OC | Active
30 | COc1ccc2[nH]cc(CC(=O)Nc3cccc(COc4cccc5scnc45)c3)c2c1 | Active
31 | c1ccc(CNc2ccccc2COc2cccc3scnc23)cc1 | Active

These molecules were tested on RAW264.7 (assay: Inhibition of LPS-induced iNOS mRNA expression in mouse RAW264.7 cells at 20 uM pretreated for 6 hrs before LPS challenge by RT-PCR). Details: not given.
Assay type: functional, cell-based

Row | SMILES | inhibition
32 | COc1ccc(/C=C/C(=O)N(Cc2ccccc2)c2ccccc2COc2cccc3scnc23)cc1OC | Active
33 | COc1ccc2[nH]cc(CC(=O)Nc3cccc(COc4cccc5scnc45)c3)c2c1 | Active
34 | c1ccc(CNc2ccccc2COc2cccc3scnc23)cc1 | Active

Each molecule was assayed on RAW264.7 (assay: Inhibition of LPS-induced COX2 mRNA expression in mouse RAW264.7 cells at 20 uM pretreated for 6 hrs before LPS challenge by RT-PCR). Details: not given.
Assay type: functional, cell-based

Row | SMILES | inhibition
35 | COc1ccc(/C=C/C(=O)N(Cc2ccccc2)c2ccccc2COc2cccc3scnc23)cc1OC | Active
36 | COc1ccc2[nH]cc(CC(=O)Nc3cccc(COc4cccc5scnc45)c3)c2c1 | Active
37 | c1ccc(CNc2ccccc2COc2cccc3scnc23)cc1 | Active

These molecules were tested on RAW264.7 (assay: Inhibition of LPS-induced iNOS mRNA expression in mouse RAW264.7 cells at 20 uM treated after LPS challenge by RT-PCR). Details: not given.
Assay type: functional, cell-based
Summary of the method: (§2)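 Cells at 1.8 × 10⁶ per 60 mm dish stimulated 6 h with LPS (1 μg/mL) with or without compound (20 μM). Total RNA taken for RT-PCR of iNOS, COX-2 and β-actin: 25 cycles of 94 °C, 55 °C and 72 °C, 30 s each. Products resolved on 2% agarose.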

Row | SMILES | inhibition
38 | COc1ccc(/C=C/C(=O)N(Cc2ccccc2)c2ccccc2COc2cccc3scnc23)cc1OC | inactive
39 | COc1ccc2[nH]cc(CC(=O)Nc3cccc(COc4cccc5scnc45)c3)c2c1 | inactive
40 | c1ccc(CNc2ccccc2COc2cccc3scnc23)cc1 | inactive

What follows are molecules tested on RAW264.7 (assay: Inhibition of LPS-induced COX2 mRNA expression in mouse RAW264.7 cells at 20 uM treated after LPS challenge by RT-PCR). Details: not given.
Assay type: functional, cell-based
Summary of the method: as §2

Row | SMILES | inhibition
41 | COc1ccc(/C=C/C(=O)N(Cc2ccccc2)c2ccccc2COc2cccc3scnc23)cc1OC | inactive
42 | COc1ccc2[nH]cc(CC(=O)Nc3cccc(COc4cccc5scnc45)c3)c2c1 | inactive
43 | c1ccc(CNc2ccccc2COc2cccc3scnc23)cc1 | inactive

What follows are molecules tested on RAW264.7 (assay: Inhibition of I-kappaB-alpha degradation in LPS-induced mouse RAW264.7 cells at 20 uM pretreated for 30 mins before LPS challenge for 30 mins by Western blotting). Details: not given.
Assay type: cell-based
Summary of the method: (§3)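 Cells pretreated 30 min with compound at 20 μM, then LPS (1 μg/mL) for 30 min. Cytoplasmic IκB-α and nuclear p65 measured by Western blot. Levels normalized to PARP.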

Row | SMILES | inhibition
44 | COc1ccc(/C=C/C(=O)N(Cc2ccccc2)c2ccccc2COc2cccc3scnc23)cc1OC | Active
45 | COc1ccc2[nH]cc(CC(=O)Nc3cccc(COc4cccc5scnc45)c3)c2c1 | Active
46 | c1ccc(CNc2ccccc2COc2cccc3scnc23)cc1 | Active

These molecules were tested on RAW264.7 (assay: Inhibition of sNFkappaB nuclear translocation in LPS-induced mouse RAW264.7 cells at 20 uM pretreated for 30 mins before LPS challenge for 30 mins by Western blotting). Details: not given.
Assay type: cell-based
Summary of the method: as §3

Row | SMILES | inhibition
47 | COc1ccc(/C=C/C(=O)N(Cc2ccccc2)c2ccccc2COc2cccc3scnc23)cc1OC | Active
48 | COc1ccc2[nH]cc(CC(=O)Nc3cccc(COc4cccc5scnc45)c3)c2c1 | Active
49 | c1ccc(CNc2ccccc2COc2cccc3scnc23)cc1 | Active
